CSC inhib – blocks cancer stem cells. cancer stem cell-like cells viability, luminescence. inhibition, % at 7.5 µM. 300,000 compounds, 1.1% hits; in the data active = inhibition above about 75%; tested in HMLE shEcad cells
T cruzi inh – T. cruzi replication inhibition. T. cruzi beta-gal in NIH3T3, luminescence, 90 h. inhibition, % (test concentration not listed). 300,000 compounds, 1.4% hits;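 active = mean inhibition across valid replicates above about 55%, limit read from the data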;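 also: signal also drops with host cell toxicity which is not excluded here; 0% = plate median of DMSO wells and 100% = zero luminescence signal; higher percent means less beta-gal luminescence so fewer parasites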
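Incubation – ≥90 h infection period, 3 h prior cell attachment · System – NIH/3T3 fibroblasts plus reporter T. cruzi · Doses – compound pinned at 50 nL/well, DMSO · Read-out basis – percent inhibition of parasite-derived β-gal signal · Signal – luminescent β-galactosidase signal after 60 min lysis · Also added – 5000 T. cruzi trypomastigotes/well · Medium – Low-serum DMEM with 2% FBS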
NALP3 yeast inh – NALP3 inhibition in yeast; 330,000 compounds, 0.39% hits; inhibition, % at 10 µM; Yeast reconstituted NLRP3/ASC/caspase-1, beta-gal luminescence, 24 h; AID 2825;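 active = inhibition of 50% or more; inactive = inhibition below 50%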;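 also: plate controls were induced DMSO wells for no effect and uninduced yeast grown without galactose for full effect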
Calb FLC – C. albicans growth modulation with fluconazole. C. albicans CaCi-2 (fluconazole-resistant clinical isolate) + fluconazole, Alamar Blue growth, 48 h. growth inhibition, % (no concentration beside the values). 300,000 compounds, 0.57% hits. AID 1979;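 active = growth inhibition above about 58% in most replicates, limit read from the data, passing the limit was not always enough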;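 also: all wells also contain fluconazole at 8 µg/ml as a sub-toxic cotreatment; 0% = median of DMSO wells and 100% = median of geldanamycin control wells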
Mdm2-MdmX inh – human Mdm2/MdmX binding inhibition. inhibition, % at 8 µM. SaOS-2 split-luciferase Mdm2/MdmX complementation, luminescence. 330,000 compounds, 3% hits. AID 485346. O15151+Q00987;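 active = inhibition of at least 50% at 8 µM in the primary screen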
Beta apoptosis – beta cell apoptosis inhibition | 300,000 compounds, 0.8% hits | protection from apoptosis, % (no concentration beside the values) | INS-1E cytokine-induced death, ATP luminescence, 48 h; percent of positive-control rescue, neutral wells zero;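 active = Every replicate reaches about 75%, or at least half do and their mean reaches it too, limit read from the data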;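 also: 0% = cytokine-treated negative control wells and 100% = positive control rescue; higher means more ATP so stronger rescue from cytokine killing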
Mdm2 MdmX conf – human Mdm2/MdmX binding inhibition, confirmed; shares compounds with Mdm2-MdmX inh; luminescent assay; inhibition, % at 8 µM; 10,000 compounds, 55% hits; AID 489028; in the data active = inhibition above about 40%
Full FLuc ctr – inhibits full-length luciferase, flagging false Mdm2/MdmX hits; 6,200 compounds, 77% hits; inhibition, % at 8 µM; SaOS-2 full-length luciferase counterscreen, luminescence; shares compounds with Mdm2-MdmX inh;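 active = mean inhibition at 8 µM reaching about 37%, which flags the compound as non-specific, limit read from the data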;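 also: p53-null SaOS-2 cells with luciferase driven by a doxycycline-inducible promoter; compound on cells about two nights before reading with doxycycline added after day one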
Numbers without * were called inactive; ? = inconclusive; . = no result shown. Hits are enriched below; roughly 5.3% of the tested compounds scored in any of these assays.

SMILES	CSC inhib	T cruzi inh	NALP3 yeast inh	Calb FLC	Mdm2-MdmX inh	Beta apoptosis	Mdm2 MdmX conf	others
Cc1ccc(-c2nnc(Nc3ccc(C(N)=O)cc3)c3ccccc23)cc1S(=O)(=O)NCC1CCCO1 (centres undefined)	21	-32	8	12	17	0	.
CN1CCN(c2ccc(NS(=O)(=O)c3ccc(Cl)cc3)cn2)CC1	-7	?	25	-3	-16	.	.
CCc1sc(C(=O)Nc2nc(-c3ccccn3)cs2)cc1C	49	.	22	.	64*	37	40*	Full FLuc ctr=37*
CN1CCC23c4ccccc4NC1C21CCN(C)C3Nc2ccccc21	-8	-15	4	-7	14	-1	.
COc1ccc(C(OCC(O)CNCCc2ccc(S(N)(=O)=O)cc2)c2ccc(OC)cc2)cc1 (centres undefined)	2	-24	7	-8	19	-1	.
O=S(=O)(c1cccc(NC(=S)N2CCN(c3cccc(Cl)c3)CC2)c1)C(F)F	16	19	-39	-6	52*	-2	15
Cc1ccc2cc(CN(CCc3ccccc3)C(=S)NCCCN(C)C)c(=O)[nH]c2c1	-7	31	10	-10	47	-1	.
C[C@@]12CCC=C[C@H]1[C@H](c1ccc3ccccc3c1Br)N(Cc1ccccc1)C2=O	.	35	16	-10	50*	6	9
COc1ccc(C(=O)NCC(=O)Nc2ccc(-c3ccccc3)cc2)cc1	9	3	10	-4	51*	0	68*	Full FLuc ctr=62*
O=C(Nc1ccc(F)cc1F)c1ccc2ncsc2c1	-5	-20	20	-14	-51	-2	.
Cc1c(CCC(=O)N[C@@H](C)C(=O)O)c(=O)oc2c(C)c3oc4c(c3cc12)CCCC4	-11	7	11	-1	2	-1	.
Cc1ccc2nc(NC(=O)c3ccccn3)sc2c1	84*	69*	41	-33	100*	79*	90*	Full FLuc ctr=56*
O=C(Cc1ccccc1)Nc1cccc([N+](=O)[O-])c1	1	-4	5	-30	16	-2	.
Cc1nc2ccccc2c(-c2ccccc2)c1CC(=O)O	-5	-7	-1	-6	-2	-10	.
N#C/C(=N\Nc1c(Cl)cccc1Cl)C(=O)NN	-2	24	8	36	-8	-3	.
COC(=O)c1cc2ccsc2n1Cc1nc(-c2ccc(OC)cc2)oc1C	.	13	21	-3	60*	.	6
CCC(=O)N(NC1=NS(=O)(=O)c2ccccc21)S(=O)(=O)c1ccc(C)cc1	-7	-17	-4	1	7	-5	.
OC1(c2cccc(C(F)(F)F)c2)CCN(c2ccc(-c3ccccc3)nn2)CC1	5	.	23	.	-1	0	.
Cc1oc(-c2ccccc2)nc1C(=O)O	-11	4	10	-7	77*	-8	-20
Cc1cc(Nc2nc3ccccc3nc2Cl)n(-c2ccccc2C)n1	4	-1	10	-4	44	4	.
COc1ccc(/C(C)=N/NC(=O)c2cccc(S(=O)(=O)N3CCCC3)c2)c(O)c1	100*	61*	16	5	67*	109*	81*	Full FLuc ctr=34
Fc1ccc(-[n+]2nc(Nc3ccccc3)sc2-c2c(Cl)cccc2Cl)cc1	42	42	34	-3	67*	2	24	Full FLuc ctr=48*
COc1ccc(NC(=O)Nc2cc(C)ccc2OC(F)F)c(OC)c1	.	15	20	5	-2	-1	.
CCCCN(CC)CCNC(=O)c1cc2c(-c3ccccc3F)nn(C)c2s1	-5	38	12	3	32	-4	.
O=c1cc(-c2ccccc2Cl)oc2c(NS(=O)(=O)c3cc(Cl)cc(Cl)c3O)ccc(O)c12	102*	-5	-10	?	98*	45	83*	Full FLuc ctr=43*
O=C(N/N=C/c1ccc(F)cc1)c1c(O)c2ccccc2[nH]c1=O	4	2	30	-3	88*	-2	4
O=C(O)c1ccc(/C=N/O)cc1	4	-10	7	4	-8	-10	.
CCCCC(=O)OCc1nc(N)nc(Nc2ccccc2C)n1	-14	6	-4	-23	-12	0	.
